Source: ChEMBL document CHEMBL3400013, “Synthesis and biological activity evaluation of hydrazone derivatives based on a Tröger's base skeleton” (Bioorg Med Chem, 2015)
Activity calls are given as the source filed them. The calls are words filed in the database; no cut-off is given here.

Assays:
[1] = system: BJ; assay: Selectivity index, ratio of IC50 for human BJ cells to IC50 for human CCRF-CEM cells; assay type: functional; details: pooled result: one value given for 2 cell lines, strains, targets or settings
[2] = system: CEM-DNR; assay: Selectivity index, ratio of IC50 for human MRC5 cells to IC50 for human CEM-DNR cells; assay type: functional
[3] = system: K562; assay: Selectivity index, ratio of IC50 for human MRC5 cells to IC50 for human K562 cells; assay type: functional
[4] = system: BJ; assay: Selectivity index, ratio of IC50 for human BJ cells to IC50 for human K562-TAX cells; assay type: functional
[5] = system: MRC5; assay: Selectivity index, ratio of IC50 for human MRC5 cells to IC50 for human K562-TAX cells; assay type: functional
[6] = system: BJ; assay: Selectivity index, ratio of IC50 for human BJ cells to IC50 for human HCT116 cells; assay type: functional
[7] = system: HCT-116; assay: Selectivity index, ratio of IC50 for human MRC5 cells to IC50 for human p53-/- HCT116 cells; assay type: functional
[8] = system: K562; assay: Cytostatic activity against human K562 cells after 72 hrs by MTT assay; assay type: functional, cell-based; details: K562, 72 h
Method in brief: (§1)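 Cells were seeded at 25,000–30,000 per well and pre-incubated for 24 h at 37°C in 5% CO2. Four-fold compound dilutions were added in duplicate and incubated for 72 h. MTT was added for 1–4 h, and formazan was dissolved in 10% aq SDS (pH 5.5) overnight at 37°C. OD was read at 540 nm. IC50 came from dose-response curves, mean ± SD of eight independent experiments.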

[9] = Cytostatic activity against human p53-/- HCT116 cells after 72 hrs by MTT assay; assay type: functional, cell-based; details: HCT-116, 72 h; method in brief: as §1
[10] = system: MRC5; assay: Cytostatic activity against human MRC5 cells after 72 hrs by MTT assay; assay type: ADME, cell-based; details: MRC5, 72 h; method in brief: as §1
[11] = system: CCRF-CEM; assay: Cell cycle arrest in human CCRF-CEM cells assessed as accumulation at G0/G1 phase at IC50 after 24 hrs by propidium iodide staining-based flow cytometry; assay type: functional
Method in brief: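 Cells were then fixed in 70% ethanol, washed in hypotonic citrate buffer, treated with RNase (50 µg/mL) and stained with propidium iodide. Flow cytometry used a 488 nm laser. Apoptosis was scored as the percentage of particles with propidium content below G0/G1.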

[12] = system: CCRF-CEM; assay: Induction of apoptosis in human CCRF-CEM cells assessed as inhibition of RNA synthesis at IC50 after 24 hrs by propidium iodide/BrU staining by flow cytometry; assay type: functional; set-up: scale not given: the % may be the effect or the level left
[13] = system: CCRF-CEM; assay: Induction of apoptosis in human CCRF-CEM cells assessed as inhibition of RNA synthesis at 5 times IC50 after 24 hrs by propidium iodide/BrU staining by flow cytometry; assay type: functional; set-up: scale not given: the % may be the effect or the level left
[14] = system: Escherichia coli; assay: Antimicrobial activity against Escherichia coli CCM 3954 up to 200 uM after 24 to 48 hrs by broth microdilution method; assay type: functional, organism-based
[15] = system: Staphylococcus aureus; assay: Antimicrobial activity against methicillin-resistant Staphylococcus aureus MRSA 4591 up to 200 uM after 24 to 48 hrs by broth microdilution method; assay type: functional, organism-based
[16] = system: Escherichia coli; assay: Antimicrobial activity against multidrug-resistant Escherichia coli C/16702 up to 200 uM after 24 to 48 hrs by broth microdilution method; assay type: functional, organism-based
[17] = system: Candida albicans; assay: Antifungal activity against Candida albicans up to 200 uM after 24 to 48 hrs by broth microdilution method; assay type: functional, organism-based
[18] = Metal chelating activity of the compound assessed as formation of Zn2+ complex by UV-vis spectrometry; assay type: physicochemical
[19] = Metal chelating activity of the compound assessed as formation of Mn2+ complex by UV-vis spectrometry; assay type: physicochemical
[20] = system: Nucleic Acid; assay: Binding affinity to DNA (unknown origin) assessed as DNA intercalation by UV-visible spectrophotometry in presence of Co2+; assay type: nucleic-acid assay
[21] = system: CCRF-CEM; assay: Induction of apoptosis in human CCRF-CEM cells assessed as inhibition of RNA synthesis after 24 hrs by propidium iodide/BrU staining by flow cytometry; assay type: functional, cell-based

Row | SMILES | Ratio IC50 [1] | Ratio IC50 [2] | Ratio IC50 [3] | Ratio IC50 [4] | Ratio IC50 [5] | Ratio IC50 [6] | Ratio IC50 [7] | IC50 [8] [nM] | IC50 [9] [nM] | IC50 [10] [nM] | Activity [11] [%] | Activity [12] [%] | Activity [13] [%] | Activity [14] | Activity [15] | Activity [16] | Activity [17] | Activity [18] | Activity [19] | Activity [20] | other results
1 | COc1ccc(O)c(/C=N/NC(=O)c2ccc3c4c(ccc3c2)N2Cc3c(ccc5cc(C(=O)N/N=C/c6cc(OC)ccc6O)ccc35)N(C4)C2)c1 | 162.3 | 13.3 | 357.2 | 137.7 | 137.7 | 622.3 | 495 | 80 | 60 | 110 | 30 | 63.95 | 56.37 | inactive | inactive | inactive | inactive | Active | Not Active | Active | –
2 | O=C(NN=C(c1ccccn1)c1ccccn1)c1ccc2c3c(ccc2c1)N1Cc2c(ccc4cc(C(=O)NN=C(c5ccccn5)c5ccccn5)ccc24)N(C3)C1 | 1.7 | 0.7 | 2.4 | 2.8 | 2.8 | 3.4 | 2 | 640 | 780 | 1030 | 28.27 | 60.37 | 55.9 | inactive | inactive | inactive | inactive | Active | Not Active | Active | –
3 | O=C(N/N=C/c1ccccc1O)c1ccc2c3c(ccc2c1)N1Cc2c(ccc4cc(C(=O)N/N=C/c5ccccc5O)ccc24)N(C3)C1 | 0.9 | 0.1 | 0.6 | 0.4 | 0.4 | 0.8 | 1.7 | 580 | 190 | 390 | 30.6 | 59.79 | 83.92 | inactive | inactive | inactive | inactive | Active | Not Active | Active | –
4 | COC(=O)c1ccc(O)c(/C=N/NC(=O)c2ccc3c4c(ccc3c2)N2Cc3c(ccc5cc(C(=O)N/N=C/c6cc(C(=O)OC)ccc6O)ccc35)N(C4)C2)c1 | 16.3 | 3.2 | 9.4 | 4.3 | 4.3 | 8.9 | 9.7 | 9760 | 9470 | 95400 | 48.63 | 28.66 | 21.03 | inactive | inactive | inactive | inactive | Active | Not Active | Active | –
5 | O=C(N/N=C/c1nccc2ccccc12)c1ccc2c3c(ccc2c1)N1Cc2c(ccc4cc(C(=O)N/N=C/c5nccc6ccccc56)ccc24)N(C3)C1 | 172 | 15.9 | 121.9 | 9.9 | 9.9 | 5.7 | 4 | 820 | 25300 | > 100000 | 46.09 | 44 | 16.94 | inactive | inactive | inactive | inactive | Active | Not Active | Active | inhibition [21]: Dose-dependent effect
6 | O=C(N/N=C/c1cc(F)ccc1O)c1ccc2c3c(ccc2c1)N1Cc2c(ccc4cc(C(=O)N/N=C/c5cc(F)ccc5O)ccc24)N(C3)C1 | 26.3 | 9.8 | 18.1 | 17.6 | 17.6 | 64.9 | 51 | 2300 | 810 | 29000 | 31.5 | 63.13 | 4.37 | inactive | inactive | inactive | inactive | Active | Not Active | Active | inhibition [21]: Dose-dependent effect
7 | Cc1ccc(O)c(/C=N/NC(=O)c2ccc3c4c(ccc3c2)N2Cc3c(ccc5cc(C(=O)N/N=C/c6cc(C)ccc6O)ccc35)N(C4)C2)c1 | 0.8 | 0.1 | 0.5 | 0.4 | 0.4 | 0.8 | 1.1 | 900 | 450 | 270 | 40.52 | 33.57 | 26.44 | inactive | inactive | inactive | inactive | Active | Not Active | Active | –
8 | O=C(N/N=C/c1cc(O)ccc1O)c1ccc2c3c(ccc2c1)N1Cc2c(ccc4cc(C(=O)N/N=C/c5cc(O)ccc5O)ccc24)N(C3)C1 | 63.2 | 1.4 | 8 | 13.8 | 13.8 | 9.1 | 29 | 440 | 120 | 550 | 37.38 | 48.47 | 43.16 | inactive | inactive | inactive | inactive | Active | Not Active | Active | –
